# Reference: the RNAGym collection of RNA variant scans (doi:10.1038/nmeth.2970)
# B1: NELF-E aptamer (parent)
# chain: CCCAACGACUGCCGAGCGAGAUUACGCUUGAGCGCCCCACUGAGGAUGCCCACGGGCGAUUGGGGCACGG
# Variants of: B1
# Experiment: HiTS-RAP
# Details: with NELF-E (Drosophila)
# Method in brief: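 Aptamer DNA templates bearing a T7 promoter and a ter site were sequenced on an Illumina GAIIx flowcell. T7 RNA polymerase then transcribed them in situ, and GST-Tus halted transcription over 30 minutes at 37°C. After a 30-minute room-temperature equilibration with NELF-E-mOrange at 0.064 to 1000 nM in HEPES binding buffer, clusters were imaged, using only the first binding curve. Intensities normalised to sequencing intensity were averaged per sequence and fitted with weighted Hill fits to give Kd, retaining only fits whose variance stayed under 1,000,000.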
row,Variant,Kd
1,A4U G65A,5.54 nM
2,A4U G65U,6.16 nM
3,A4G A8C,6.29 nM
4,A4G A8U,6.21 nM
5,A4G A8G,5.83 nM
6,A4U U28C,7.47 nM
7,A4U U28A,5.47 nM
8,A5G A43U,33.6 nM
9,A5G A43G,25.6 nM
10,A4C A24G,7.08 nM
11,A4U G11A,4.95 nM
12,A4U G11U,6.41 nM
13,A4G C35A,9.55 nM
14,A4G C35U,13.5 nM
15,A5C U41G,7.61 nM
16,A4C C9G,7.49 nM
17,A4G G16U,6.47 nM
18,A4G G16A,6.14 nM
19,A5G C53U,4.59 nM
20,A4U G20U,6.62 nM
21,A4C C6G,8.66 nM
22,A5G C38U,9.85 nM
23,A5C C9G,7.82 nM
24,A5G C66U,6.42 nM

row,Variant,Kd
1,A4G U23C,4.96 nM
2,A4G U23G,5.42 nM
3,A4G U23A,5.89 nM
4,A4U A59G,70.4 nM
5,A4U A43G,40 nM
6,A4G A59G,40 nM
7,A4G A59U,113 nM
8,A5G A15U,7.04 nM
9,A5G A15G,6.77 nM
10,A4G U41C,73 nM
11,A4G U41G,5.56 nM
12,A4G U41A,73.6 nM
13,A5C G14U,6.73 nM
14,C2A,5.18 nM
15,C2G,5.3 nM
16,C2U,5.27 nM
17,A4C U41G,8.98 nM
18,A5G A67U,7.84 nM
19,A5G A67G,6.71 nM
20,A5G C40U,60.2 nM
21,A4G G48U,8.36 nM
22,A4G G48A,11 nM
23,A4C A8G,6.82 nM
24,A5C U22G,6.87 nM

row,Variant,Kd
1,A4C U10G,6.48 nM
2,A5G C33U,6.71 nM
3,A4U G55A,8.55 nM
4,A4G U29G,5.5 nM
5,A4G U29C,6.03 nM
6,A4G U29A,5.44 nM
7,A4G G45A,85.6 nM
8,A4G G45U,8.32 nM
9,A4U G62A,13.5 nM
10,A4U A52U,20.1 nM
11,A4U A52G,4.05 nM
12,A4U A67G,5.89 nM
13,A4G A31G,7.17 nM
14,A4G A31C,4.18 nM
15,A4G A31U,6.57 nM
16,A4U A19U,5.66 nM
17,A4U A19G,6.92 nM
18,A4G U47G,7.07 nM
19,A4G U47A,12.3 nM
20,A4G G65A,5.5 nM
21,A4G G65U,6.71 nM
22,A4G G65C,16.2 nM
23,A4C U29G,7.86 nM
24,A5G A21U,6.3 nM

row,Variant,Kd
1,A5G A21G,5.66 nM
2,A5C C6A,7.97 nM
3,A5C C6G,5.97 nM
4,A5C C13G,6.73 nM
5,A4U G30A,3.77 nM
6,A4G G34C,10.8 nM
7,A4G G34U,6.59 nM
8,A4G G34A,7.45 nM
9,A5C G7U,7.5 nM
10,A5G G7A,6.52 nM
11,A5G G7U,6.59 nM
12,A4U U61C,74.2 nM
13,A4U U61A,22.7 nM
14,A4U C13A,4.82 nM
15,A4U C13U,5.19 nM
16,A4U C13G,5.84 nM
17,A4G C40U,64.8 nM
18,A4G C40G,6.29 nM
19,A4U U41C,66 nM
20,A4U U41A,86.3 nM
21,A4U U41G,6.46 nM
22,A4U A5U,4.82 nM
23,A4U A5G,5.88 nM
24,A5G C6G,5.46 nM

row,Variant,Kd
1,A5G C6A,6.25 nM
2,A5G C6U,5.92 nM
3,A4G G30A,4.89 nM
4,A4G G30U,5.76 nM
5,A4G U61A,37.8 nM
6,A4G U61C,66.2 nM
7,A4G U61G,9.81 nM
8,A4U C53U,3.61 nM
9,A4U,5.39 nM
10,A4C,6.33 nM
11,A4G,5.08 nM
12,A4G G26A,4.55 nM
13,A4G G26U,7.06 nM
14,A4U C37A,13 nM
15,A4U C37U,9.84 nM
16,A5G C13G,5.6 nM
17,A5G C13U,5.63 nM
18,A5G C13A,5.36 nM
19,A5G A59U,113 nM
20,A5G A59G,29.5 nM
21,A4U A8U,6.22 nM
22,A4U A8G,6.19 nM
23,A4U G56A,10.8 nM
24,A4G C37G,6.99 nM

row,Variant,Kd
1,A4G C37U,13.2 nM
2,A4G C37A,12.3 nM
3,A4G G58U,13.2 nM
4,A4U C57U,5.44 nM
5,A4G G54U,6.61 nM
6,A4G G54A,14.1 nM
7,A4U G26U,4.31 nM
8,A4U G26A,4.14 nM
9,A4U G34A,6.2 nM
10,A4G G14A,5.98 nM
11,A4G G14U,6.38 nM
12,A4C U23G,7.29 nM
13,A4G G55U,7.68 nM
14,A4G G55A,8.61 nM
15,A4G G55C,8.07 nM
16,A5C G16U,8.04 nM
17,A4U G14U,6.79 nM
18,A4U G14A,6 nM
19,A4G A24U,6.89 nM
20,A4G A24G,6.26 nM
21,A4G C36A,7.98 nM
22,A4G C36G,10.4 nM
23,A4G C36U,7.32 nM
24,A4U U29C,5.56 nM

row,Variant,Kd
1,A4U U29G,5.91 nM
2,A4U U29A,4.29 nM
3,A4G G64C,7.19 nM
4,A4G G64U,7.6 nM
5,A4G G64A,8.61 nM
6,A4G C13A,5.91 nM
7,A4G C13U,4.78 nM
8,A4G C13G,5.3 nM
9,A4G A52G,4.59 nM
10,A4G A52U,18.3 nM
11,A4G A52C,6.42 nM
12,A4G G63U,11.1 nM
13,A4G G63A,15.1 nM
14,A4G G63C,28.6 nM
15,A4U U23G,6.29 nM
16,A4U C6G,5.99 nM
17,A4U C6U,6.4 nM
18,A4U C9U,5.8 nM
19,A4U C9G,5.93 nM
20,A5C U23G,7.92 nM
21,A4U A15U,6.22 nM
22,A4U A15G,5.02 nM
23,A4G C57G,7.07 nM
24,A4G C57U,5.88 nM

row,Variant,Kd
1,A5G C17G,5.22 nM
2,A5G C17U,6.29 nM
3,A5G C36U,6.13 nM
4,A4U C12U,5.44 nM
5,A4U C12G,5.79 nM
6,A5C U29G,7.04 nM
7,A4G C53G,7.58 nM
8,A4G C53A,6.64 nM
9,A4G C53U,3.85 nM
10,A4U A31G,6.99 nM
11,A4U A31U,7.69 nM
12,A4C C12G,7.65 nM
13,A4G A21U,5.84 nM
14,A4G A21G,6 nM
15,A5G A8U,6.29 nM
16,A5G A8G,6.06 nM
17,A5G A8C,9.31 nM
18,A4U G64A,10.1 nM
19,A5G A46G,15.3 nM
20,A5G A46U,90.8 nM
21,A5G A31U,5.74 nM
22,A5G A31G,7.69 nM
23,A4U A24G,6.45 nM
24,A4U A21G,5.7 nM

row,Variant,Kd
1,A4U A21U,6.22 nM
2,A4G C17A,4.31 nM
3,A4G C17U,5.09 nM
4,A4G C17G,5.57 nM
5,A4U C66U,5.14 nM
6,A4C A5G,6.09 nM
7,A5G A24G,6.27 nM
8,A4G C25G,5.98 nM
9,A4G C25A,6.24 nM
10,A4G C25U,6.15 nM
11,A5G A39U,34.5 nM
12,A5G A39C,22.3 nM
13,A5G A39G,13.2 nM
14,A4U G16U,6.93 nM
15,A4G G62U,8.86 nM
16,A4G G62A,20.8 nM
17,A4G A46U,72.7 nM
18,A4G A46G,37.6 nM
19,A5G,5.54 nM
20,A5C,6.55 nM
21,A4U U22C,5.97 nM
22,A4U U22G,5.86 nM
23,A4G A67U,6.47 nM
24,A4G A67C,5.34 nM

row,Variant,Kd
1,A4G A67G,6.54 nM
2,A4G C38U,8.59 nM
3,A4G C38A,44.4 nM
4,A5C A8C,8.75 nM
5,A5C A8G,6.78 nM
6,A5C A8U,8.29 nM
7,A4G A5C,6.45 nM
8,A4G A5U,5.91 nM
9,A4G A5G,5.81 nM
10,A4U G7U,6.61 nM
11,A4G C66U,5.13 nM
12,A4G C66G,5.69 nM
13,A4G C6G,5.28 nM
14,A4G C6U,6.08 nM
15,A4G C6A,6.8 nM
16,A5G A19G,5.88 nM
17,A5G A19U,7.26 nM
18,A4U C50U,12.7 nM
19,A4G C12G,5.9 nM
20,A4G C12U,5.25 nM
21,A4G C12A,5.36 nM
22,A4C G7U,6.88 nM
23,A4G G42U,9.27 nM
24,A4G G42A,45.2 nM

row,Variant,Kd
1,A4U C25G,5.99 nM
2,A4U C25U,4.95 nM
3,A4G U10C,5.06 nM
4,A4G U10G,5.09 nM
5,A4G U10A,5.89 nM
6,A4G C27G,5.73 nM
7,A4G C27U,4.47 nM
8,A4G C27A,5.54 nM
9,A4G U60A,10.6 nM
10,A4G U60G,6.94 nM
11,A4G U60C,9.89 nM
12,A4G U28G,6.58 nM
13,A4G U28A,4.59 nM
14,A4G U28C,9.05 nM
15,A5G C27U,5.87 nM
16,A5G C9G,5.97 nM
17,A5G C9U,6.36 nM
18,A5C U10G,6.68 nM
19,A4U G63U,11.1 nM
20,A4U G63A,13.6 nM
21,A4G C51G,4.36 nM
22,A4G C51U,7.58 nM
23,A4G C51A,9.97 nM
24,A5G C12U,6.51 nM

row,Variant,Kd
1,A5G C12G,6.02 nM
2,A5G C12A,5.04 nM
3,A4C U22G,6.04 nM
4,A4U C17G,5.58 nM
5,A4U C17U,5.01 nM
6,A4U A46G,58.7 nM
7,A4G A15G,4.97 nM
8,A4G A15U,6.63 nM
9,A4G G44U,7.66 nM
10,A4G G44A,54.3 nM
11,A4G G11A,6.4 nM
12,A4G G11U,6.46 nM
13,C1A,4.94 nM
14,C1G,4.93 nM
15,C1U,4.73 nM
16,A4G A43C,90.1 nM
17,A4G A43U,57 nM
18,A4G A43G,22.2 nM
19,A4U U10C,6.91 nM
20,A4U U10A,4.41 nM
21,A4U U10G,5.45 nM
22,A4G G20U,7.1 nM
23,A4G G20A,5.15 nM
24,A5G C37U,10.4 nM

row,Variant,Kd
1,A4G C33U,5.81 nM
2,A4G C33A,5.4 nM
3,A4G C33G,5.81 nM
4,A4G C50G,10.4 nM
5,A4G C50U,14.2 nM
6,A4G C50A,17.7 nM
7,A5G C50G,6.45 nM
8,A5G C50U,21.6 nM
9,A4G C49U,20.8 nM
10,A5G C51U,7.39 nM
11,A4U C38U,6.95 nM
12,A4U C51U,7.05 nM
13,A4G G18A,5.38 nM
14,A4G G18U,5.96 nM
15,A4G G32U,5.95 nM
16,A4G G32A,5.33 nM
17,A4U G32A,5.67 nM
18,A5G A52U,17 nM
19,A5G A52G,4.26 nM
20,A4G C9U,5.95 nM
21,A4G C9A,6.66 nM
22,A4G C9G,5.74 nM
23,A4U A39G,10.9 nM
24,A4U A39U,31.1 nM

row,Variant,Kd
1,A5G C25G,6.52 nM
2,A4C G14U,7.54 nM
3,A4G G56A,9.42 nM
4,A4G G56U,6.06 nM
5,A4U G18A,4.13 nM
6,A4U U47G,6.26 nM
7,A4U U47A,12.5 nM
8,A4G G7A,6.95 nM
9,A4G G7U,6.07 nM
10,A4G G7C,7.38 nM
11,A4G U22G,5.51 nM
12,A4G U22A,6.17 nM
13,A4G U22C,4.86 nM
14,A4G A39G,10.6 nM
15,A4G A39C,30.7 nM
16,A4G A39U,25.9 nM
17,C3G,5.16 nM
18,C3U,5.55 nM
19,C3A,5.8 nM
20,A4G A19G,5.64 nM
21,A4G A19C,4.21 nM
22,A4G A19U,6.08 nM
